Experimental data from different studies.
Read-out: cell growth or viability

Compound | cell line | test | setting | endpoint | result
C[C@@H]1CC[C@@H]([C@](C)(O)CNCc2cccc(F)c2)[C@H](OCc2ccccc2)C1 | HeLa | MTT | 10 µM, 72 h | inhibition | 72.5%
Cc1cc(NC(=O)C=Cc2ccccc2)cc(-c2ccnc(N3CCC(O)CC3)c2)c1 | HeLa | MTT | 5 µM | inhibition | 26.6%
Cc1c(C(=O)O)ccc2c3n(nc12)[C@@H]1[C@H](C3)N(CC2CC2)[C@@]2(C(=O)Nc3cc(Cl)ccc32)[C@H]1c1cccc(Cl)c1F | U2OS | resazurin |  | GI50 | > 2 µM
C=C(COCc1ccccc1)[C@@H]1CC[C@@H](C)C[C@H]1OCc1ccccc1 | HeLa | MTT | 10 µM, 72 h | inhibition | 40.4%
O=C(C=Cc1ccccc1)Nc1cc(-c2ccnc(N3CCOCC3)c2)ccn1 | HeLa | MTT | 5 µM | inhibition | 74%
COc1cc2ncnc(N(C)c3ccc4c(c3)/C(=C/c3cccc(Cl)c3)C(=O)N4C)c2cc1OC | H22 | MTT |  | IC50 | 4.47 µM
C=C(C)[C@@H]1CC[C@@H](C)C[C@H]1OCc1ccc(OC)cc1 | HeLa | MTT | 30 µM, 72 h | inhibition | 54%
Cc1cccc(/C=C/C(=O)Nc2cccc(-c3ccnc(N4CCC(CO)CC4)c3)c2)c1 | HeLa | MTT | 5 µM | inhibition | 56.2%
CC1(C)CCC2(CC1)N[C@@H](C(=O)N[C@@H]1CC[C@@H](C(N)=O)OC1)[C@H](c1ccnc(Cl)c1F)[C@]21C(=O)Nc2cc(Cl)ccc21 | U2OS | resazurin | 72 h | GI50 | > 1 µM
Cc1nc(N(C)c2ccc3c(c2)/C(=C/c2ccccc2Cl)C(=O)N3C)c2ccccc2n1 | H22 | MTT |  | IC50 | 8.98 µM
C[C@@H]1CC[C@@H]([C@](C)(O)CNCc2cccc3ccccc23)[C@H](OCc2ccccc2)C1 | HeLa | MTT | 30 µM, 72 h | inhibition | 86.8%
O=C(C=Cc1ccccc1)Nc1cccc(-c2ccnc(N3CCC(O)CC3)c2)c1 | HeLa | MTT | 5 µM | inhibition | 55.7%
C=CC(=O)NC1CCN(c2ncc3ncnc(Nc4ccc(Oc5ccc6c(c5)ncn6C)c(C)c4)c3n2)CC1 | HPAC |  |  | EC50 | 0.0351 µM
Cc1nc(Nc2ccc3c(c2)C(C)(C)C(=O)N3C)c2ccccc2n1 | H22 | MTT |  | IC50 | 24.1 µM
C[C@@H]1CC[C@@H]([C@@](O)(CNCc2ccccc2)COCc2ccc(F)cc2)[C@H](OCc2ccc(F)cc2)C1 | HeLa | MTT | 10 µM, 72 h | inhibition | 96%
O=C(/C=C/c1cccc(F)c1)Nc1cc(-c2ccnc(N3CCC(O)CC3)c2)ccn1 | HeLa | MTT | 5 µM | inhibition | 85%
C#Cc1nc(C2=C(C)C(OC(=O)CCC)/C(=N/OC(=O)CCC)C2)cs1 (stereo not shown) | U2OS |  |  | CC50 | 5.95 µM
Cc1cccc(/C=C/C(=O)Nc2cccc(-c3ccnc(N4CCOCC4)c3)c2)c1 | HeLa | MTT | 5 µM | inhibition | 24.1%
C[C@@H]1CC[C@@H]([C@](C)(O)Cn2cnc3ccccc32)[C@H](OCc2ccccc2)C1 | HeLa | MTT | 30 µM, 72 h | inhibition | 89%
